In ChEMBL document CHEMBL4196061, “Novel topoisomerase I inhibitors. Syntheses and biological evaluation of phosphorus substituted quinoline derivates with antiproliferative activity” (Eur J Med Chem, 2018) one finds IC50 and inhibition data, which are given here for 21 molecules.

As a reminder, the IC50 is the concentration that inhibits the measured activity by half. Read a high IC50 as lower potency. By inhibition is commonly meant the change of the read-out against control, counted positive when it falls.

Molecules are shown by their SMILES.

In one experiment the test system is SK-OV-3. Description: Antiproliferative activity against human SKOV3 cells after 48 hrs by CCK-8 assay. The experiment is classed as functional, cell-based. The following applies: SK-OV-3, 48 h. The method, boiled down: (§1)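 Cells seeded at 2-4 x 10^3 per well and grown overnight in 0.1 mL medium with 10% FBS at 37 °C under 5% CO2. Drugs were added on day 2 and cells incubated 48 h. CCK-8 was then added for 2 h at 37 °C and absorbance read at 450 nm. IC50 values were reported.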

Experiment [1] deals with T1, DNA topoisomerase 1 (Homo sapiens) (UniProt P11387).
T1 sequence (whole entry): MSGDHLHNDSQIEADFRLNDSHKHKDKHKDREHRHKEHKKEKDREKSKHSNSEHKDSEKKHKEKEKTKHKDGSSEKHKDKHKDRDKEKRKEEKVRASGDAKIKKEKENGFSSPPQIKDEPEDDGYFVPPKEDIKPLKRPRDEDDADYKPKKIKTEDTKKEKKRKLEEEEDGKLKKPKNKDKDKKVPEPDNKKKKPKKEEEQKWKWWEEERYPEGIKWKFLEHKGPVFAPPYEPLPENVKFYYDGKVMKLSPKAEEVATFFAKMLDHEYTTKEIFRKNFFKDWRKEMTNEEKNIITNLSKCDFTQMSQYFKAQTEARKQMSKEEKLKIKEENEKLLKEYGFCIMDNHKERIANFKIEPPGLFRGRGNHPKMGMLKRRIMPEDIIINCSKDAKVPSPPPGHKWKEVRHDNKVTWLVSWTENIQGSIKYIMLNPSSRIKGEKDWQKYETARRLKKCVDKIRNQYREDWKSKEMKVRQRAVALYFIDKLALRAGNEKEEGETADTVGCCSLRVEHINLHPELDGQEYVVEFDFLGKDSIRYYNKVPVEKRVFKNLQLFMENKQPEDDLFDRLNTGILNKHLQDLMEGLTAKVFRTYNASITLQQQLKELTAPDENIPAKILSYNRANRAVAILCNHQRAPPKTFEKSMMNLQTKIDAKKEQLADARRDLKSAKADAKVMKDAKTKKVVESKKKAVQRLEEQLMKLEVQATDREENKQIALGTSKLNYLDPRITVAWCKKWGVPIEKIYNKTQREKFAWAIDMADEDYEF
Description: Inhibition of recombinant human topoisomerase 1-mediated DNA relaxation expressed in Saccharomyces cerevisiae TopI null strain RS190 at 80 uM using negatively supercoiled pUC18 as substrate pretreated with enzyme for 15 mins followed by substrate addition measured after 1 min by agarose gel electrophoresis. The method, boiled down:
(§2)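 Human TopI was expressed from pHT143 (GAL promoter) in yeast RS190 and affinity-purified. Reactions used 110 ng/µL TopI and 0.5 µg supercoiled pUC18 in 20 µl buffer (20 mM Tris–HCl, 0.1 mM Na2EDTA, 10 mM MgCl2, 50 µg/mL acetylated BSA, 150 mM KCl, pH 7.5). Drug was mixed with enzyme before DNA was added, and reactions were stopped with SDS. Products were resolved on 1% agarose in TBE and stained with gel red.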

A further experiment has as its system HEK293. Description: Antiproliferative activity against human HEK293 cells after 48 hrs by CCK-8 assay. The following applies: HEK293, 48 h. (In general: Tetrazolium assays rely on reduction of a dye to a coloured formazan, in cell work by metabolically active cells.)
The test system of the next experiment is MRC5. Description: Antiproliferative activity against human MRC5 cells after 48 hrs by CCK-8 assay. It is filed as cell-based. The settings on record: MRC5, 48 h. The method, boiled down: as §1
A further experiment relates to A549. Description: Antiproliferative activity against human A549 cells after 48 hrs by CCK-8 assay. The following applies: A549, 48 h. It is filed as functional, cell-based. The method, boiled down: as §1
Experiment [2] has as its target T1, DNA topoisomerase 1 (Homo sapiens). Description: Inhibition of recombinant human topoisomerase 1-mediated DNA relaxation expressed in Saccharomyces cerevisiae TopI null strain RS190 at 80 uM using negatively supercoiled pUC18 as substrate pretreated with enzyme for 15 mins followed by substrate addition measured after 3 mins by agarose gel electrophoresis. The method, boiled down: as §2

The target is the same in experiment [3]. Description: Inhibition of recombinant human topoisomerase 1-mediated DNA relaxation expressed in Saccharomyces cerevisiae TopI null strain RS190 at 80 uM using negatively supercoiled pUC18 as substrate pretreated with enzyme for 15 mins followed by substrate addition measured after 15 secs by agarose gel electrophoresis. The method, boiled down: as §2

As to `FC(F)(F)c1ccc([C@@H]2C[C@H](c3ccccc3)c3cccc(P(c4ccccc4)c4ccccc4)c3N2)cc1`, the IC50 with SK-OV-3 is greater than 50 µM; in the experiment on HEK293, greater than 50 µM; in the experiment with MRC5, greater than 50 µM; in the experiment with A549 it was 16.2 µM. Further, the inhibition in experiment [1] amounted to 61%; in experiment [2] it was 59%; in experiment [3], 61%.
On to `FC(F)(F)c1ccc([C@@H]2C[C@H](c3ccccc3)c3cccc(P(=S)(c4ccccc4)c4ccccc4)c3N2)cc1`, for which the IC50 with SK-OV-3 was greater than 50 µM; with HEK293, greater than 50 µM; in the experiment on MRC5, greater than 50 µM; with A549, 0.22 µM. For the same molecule, the inhibition in experiment [1] worked out at 17%; in experiment [2], 17%; in experiment [3], 20%.
As for `COc1ccccc1[C@@H]1C[C@H](c2ccccc2)c2cccc(P(=O)(c3ccccc3)c3ccccc3)c2N1`, the IC50 with SK-OV-3 is greater than 50 µM; with HEK293 it was 16.3 µM; with MRC5, greater than 50 µM; with A549, 0.21 µM.
As to `Fc1ccc(-c2cc(-c3ccc(F)cc3)c3cccc(P(=S)(c4ccccc4)c4ccccc4)c3n2)cc1`, the IC50 with SK-OV-3, with HEK293, with MRC5 and in the experiment with A549 was greater than 50 µM each time.
With `O=P(c1ccccc1)(c1ccccc1)c1cccc2c(-c3ccccc3)cc(-c3ccc(C(F)(F)F)cc3)nc12`, the IC50 with SK-OV-3 was 15.2 µM; in the experiment with HEK293 it was 19.4 µM; in the experiment with MRC5, greater than 50 µM; in the experiment with A549 it was 1.03 µM. For the same molecule, the inhibition in experiment [1] is 28%; in experiment [2], 28%; in experiment [3], 31%.
For the molecule `O=P(c1ccccc1)(c1ccccc1)c1cccc2c(-c3ccc(F)cc3)cc(-c3ccc(F)cc3)nc12`, the IC50 with SK-OV-3 was 6.77 µM; in the experiment with HEK293, 12.5 µM; in the experiment on MRC5, greater than 50 µM; in the experiment on A549, 3.82 µM. Also, the inhibition in experiment [1] turned out to be 50%; in experiment [2], 13%; in experiment [3] it was 50%.
For `COc1ccccc1-c1cc(-c2ccccc2)c2cccc(P(=O)(c3ccccc3)c3ccccc3)c2n1`, the half-inhibitory concentration (IC50) in the experiment on SK-OV-3 is 13.1 µM; in the experiment with HEK293, 24.1 µM; in the experiment on MRC5, greater than 50 µM; in the experiment with A549 it was 3.11 µM. Also, the inhibition was found to be 83% in experiment [1], 63% in experiment [2] and 90% in experiment [3].
As for `O=P(c1ccccc1)(c1ccccc1)c1cccc2c1N[C@H](c1ccc(C(F)(F)F)cc1)C[C@@H]2c1ccccc1`, the IC50 in the experiment on SK-OV-3 was greater than 50 µM; in the experiment with HEK293 it was 28 µM; with MRC5 it was greater than 50 µM; in the experiment on A549, 0.5 µM. Besides, the inhibition in experiment [1] was determined as 56%; in experiment [2], 16%; in experiment [3] it was 61%.
With `Fc1ccc([C@@H]2C[C@H](c3ccccc3)c3cccc(P(=S)(c4ccccc4)c4ccccc4)c3N2)cc1F`, the IC50 in the experiment with SK-OV-3 is greater than 50 µM; with HEK293, greater than 50 µM; in the experiment on MRC5 it was greater than 50 µM; in the experiment on A549 it was 0.08 µM. Also, the inhibition in experiment [1] came out at 50%; in experiment [2] it was 49%; in experiment [3], 57%.
As for `O=P(c1ccccc1)(c1ccccc1)c1cccc2c1N[C@H](c1ccc(F)cc1)C[C@@H]2c1ccc(F)cc1`, the IC50 is 17.8 µM in the experiment on SK-OV-3, 23.9 µM in the experiment on HEK293, greater than 50 µM in the experiment on MRC5 and 0.25 µM in the experiment on A549. Further, the inhibition in experiment [1] is 50%; in experiment [2], 45%; in experiment [3], 54%.
Regarding `Fc1ccc([C@@H]2C[C@H](c3ccccc3)c3cccc(P(=S)(c4ccccc4)c4ccccc4)c3N2)cc1`, the concentration for half-maximal inhibition (IC50) in the experiment on SK-OV-3 was greater than 50 µM; in the experiment on HEK293 it was greater than 50 µM; in the experiment with MRC5, greater than 50 µM; with A549, 0.27 µM. For the same molecule, the inhibition was 39% in experiment [1], 37% in experiment [2] and 41% in experiment [3].
Consider `O=P(c1ccccc1)(c1ccccc1)c1cccc2c(-c3ccccc3)cc(-c3ccccc3)nc12`, for which the half-maximal inhibitory concentration (IC50) in the experiment with SK-OV-3 was 14.5 µM; with HEK293 it was 13.8 µM; in the experiment with MRC5, greater than 50 µM; in the experiment on A549, 1.21 µM. Besides, the values for the inhibition in experiment [1], in experiment [2] and in experiment [3] were 57%, 8% and 57%, respectively.
In the case of `O=P(c1ccccc1)(c1ccccc1)c1cccc2c1N[C@H](c1cccc3ccccc13)C[C@@H]2c1ccccc1`, the IC50 in the experiment on SK-OV-3 is greater than 50 µM; in the experiment on HEK293, greater than 50 µM; with MRC5, greater than 50 µM; in the experiment with A549, 3.57 µM. In addition, the inhibition in experiment [1] amounted to 63%; in experiment [2], 45%; in experiment [3], 63%.
On to `O=P(c1ccccc1)(c1ccccc1)c1cccc2c1N[C@H](c1ccc(F)cc1)C[C@@H]2c1ccccc1`, for which the IC50 with SK-OV-3 is 24.1 µM; in the experiment with HEK293 it was 26.5 µM; with MRC5, greater than 50 µM; with A549 it was 2.69 µM. Further, the inhibition amounted to 50% in experiment [1], 16% in experiment [2] and 55% in experiment [3].
With `O=P(c1ccccc1)(c1ccccc1)c1cccc2c1N[C@H](c1ccccc1)C[C@@H]2c1ccccc1`, the IC50 is greater than 50 µM with SK-OV-3, greater than 50 µM in the experiment with HEK293, greater than 50 µM with MRC5 and 1.72 µM in the experiment on A549. The inhibition in experiment [1] was found to be 50%; in experiment [2], 21%; in experiment [3] it was 52%.
On to `S=P(c1ccccc1)(c1ccccc1)c1cccc2c(-c3ccccc3)cc(-c3ccccc3)nc12`, for which the IC50 in the experiment with SK-OV-3, in the experiment with HEK293, with MRC5 and in the experiment with A549 was greater than 50 µM each time. Besides, the inhibition came to 60% in experiment [1], 24% in experiment [2] and 75% in experiment [3].
On to `O=P(c1ccccc1)(c1ccccc1)c1cccc2c(-c3ccccc3)cc(-c3ccccn3)nc12`, for which the IC50 in the experiment on SK-OV-3 was 17.3 µM; in the experiment on HEK293, 12 µM; in the experiment on MRC5, greater than 50 µM; with A549, 2.93 µM. The inhibition in experiment [1] stood at 52%; in experiment [2], 11%; in experiment [3], 58%.
As to `Cc1ccc([C@H]2C[C@@H](c3ccccc3)Nc3c2cccc3P(=O)(c2ccccc2)c2ccccc2)cc1`, the concentration for half-maximal inhibition (IC50) in the experiment on SK-OV-3 is greater than 50 µM; with HEK293, 28 µM; with MRC5, greater than 50 µM; in the experiment with A549 it was 1.2 µM. For the same molecule, the inhibition in experiment [1] stood at 25%; in experiment [2] it was 12%; in experiment [3], 28%.
In the case of `Cc1ccc(-c2cc(-c3ccccc3)nc3c(P(=O)(c4ccccc4)c4ccccc4)cccc23)cc1`, the IC50 with SK-OV-3 was 17.4 µM; in the experiment with HEK293, 8.97 µM; in the experiment on MRC5, greater than 50 µM; in the experiment with A549, 7.65 µM. In addition, the inhibition turned out to be 7% in experiment [1], 5% in experiment [2] and 7% in experiment [3].
For `COc1ccc([C@@H]2C[C@H](c3ccc(C)cc3)c3cccc(P(c4ccccc4)c4ccccc4)c3N2)cc1`, the half-maximal inhibitory concentration (IC50) in the experiment with SK-OV-3 is greater than 50 µM; in the experiment with HEK293, greater than 50 µM; in the experiment with MRC5, greater than 50 µM; in the experiment with A549, 2.48 µM. The inhibition in experiment [1], in experiment [2] and in experiment [3] was 52% in each case.
On to `O=P(c1ccccc1)(c1ccccc1)c1cccc2c(-c3ccccc3)cc(-c3cccc4ccccc34)nc12`, for which the IC50 in the experiment with SK-OV-3 was greater than 50 µM; in the experiment with HEK293, 54.4 µM; with MRC5 it was greater than 50 µM; with A549 it was 6.32 µM. The inhibition in experiment [1] was found to be 87%; in experiment [2] it was 65%; in experiment [3], 89%.
